Assay results pooled from the literature.
Compare with care: the assays were run in different laboratories.
HTR2B: 5-hydroxytryptamine receptor 2B (HTR2B, Homo sapiens, UniProt P41595)

Structure (SMILES)	target	test	setting	measurement	value
c1cncc([C@@H]2CCCN2)c1	Neuronal acetylcholine receptor; alpha3/beta4 (Rattus norvegicus, UniProt P04757+P12392)	ligand displacement, radioligand	50 µM	inhibition	69.1%
CC[C@H](C)[C@H](NC(=O)[C@H](CO)NC(=O)[C@H](Cc1ccc(O)cc1)NC(=O)[C@H](CC(=O)O)NC(=O)[C@H](CO)NC(=O)[C@@H](NC(=O)[C@H](Cc1ccccc1)NC(=O)[C@@H](NC(=O)CNC(=O)[C@H](CCC(=O)O)NC(=O)CCNC(=O)C1(c2ccc(Cl)cc2)CCOCC1)[C@@H](C)O)[C@@H](C)CC)C(=O)N[C@@H](C)C(=O)N[C@@H](CCSC)C(=O)N[C@@H](CC(=O)O)C(=O)N[C@@H](CCCCN)C(=O)N[C@H](C(=O)N[C@@H](Cc1c[nH]cn1)C(=O)N[C@@H](CCC(N)=O)C(=O)N[C@@H](CCC(N)=O)C(=O)N[C@@H](CC(=O)O)C(=O)N[C@@H](Cc1ccccc1)C(=O)N[C@H](C(=O)N[C@@H](CC(N)=O)C(=O)N[C@@H](Cc1c[nH]c2ccccc12)C(=O)N[C@@H](CC(C)C)C(=O)N[C@@H](CC(C)C)C(=O)N[C@@H](C)C(=O)N[C@@H](CCC(N)=O)C(=O)NCC(=O)N1CCC[C@H]1C(=O)N[C@@H](CO)C(=O)N[C@@H](CO)C(=O)NCC(=O)N[C@@H](C)C(=O)N1CCC[C@H]1C(=O)N1CCC[C@H]1C(=O)N1CCC[C@H]1C(=O)N[C@@H](CO)C(=O)N[C@@H](CCCCN)C(N)=O)C(C)C)[C@@H](C)CC	Glucagon receptor (Mus musculus, UniProt Q61606)	cAMP, agonist	–	Emax	< 20%
COc1cc(C(F)(F)F)c(OC)cc1C1CCCNC1 (stereo not shown)	HTR2B	G protein activation, agonist, BRET	–	Emax	84%
COc1cc2c3c(c1OC)-c1c(OC)ccc(O)c1CC3N(C)CC2 (stereo not shown)	HTR2B	ligand displacement, radioligand	10 µM	inhibition	86%
Nc1ncnc2c1ncn2[C@@H]1O[C@H](C[C@@H](N)CC[C@H](N)C(=O)O)[C@@H](O)[C@H]1O	mRNA cap guanine-N(7) methyltransferase (RNMT, Homo sapiens, UniProt O43148)	enzyme activity, inhibitor	12.21 nM	inhibition	13.7%
COc1cc2cc3c4c(cc(OC)c(OC)c4c2cc1OC)CCN3C	5-hydroxytryptamine receptor 2C (HTR2C, Homo sapiens, UniProt P28335)	ligand displacement, radioligand	10 µM	inhibition	-1%
[2H]c1c([2H])c([C@]2([2H])CCCN2C(=O)C(C)(C)Oc2ccc3cn[nH]c3c2)c([2H])c([2H])c1C([2H])([2H])[2H]	Serine/threonine-protein kinase DCLK3 (DCLK3, Homo sapiens, UniProt Q9C098)	binding, competition with immobilised ligand	1 µM	remaining binding	86%
CN1CCC[C@H]1c1cccnc1	HTR2B	ligand displacement	50 µM	inhibition	-8.78%
CC(C)CC(=O)OC[C@H]1O[C@@](C#N)(c2ccc3c(N)ncnn23)[C@H](O)[C@@H]1O	HTR2B	cell-free assay	20 µM	inhibition	10%
COc1cc2c3c(c1OC)-c1c(OC)ccc(Cl)c1CC3N(C)CC2 (racemic)	HTR2B	ligand displacement, radioligand	10 µM	inhibition	87%
